Each structure is given as a SMILES string.

For series [1], the system named is MDA-MB-231. Nature of the series: Cytotoxicity against human MDA-MB-231 cells assessed as optical density after 24 hrs by MTT assay (Rvb =2.43 +/- 0.05 nm). The format is functional. A digest of the protocol:
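Exponentially growing MDA-MB-231 cells were resuspended in medium with 10% FBS, washed with PBS, and treated in fresh medium for 24 h. MTT (5 mg/mL stock in PBS) was then added for 4 h at 37 °C. Formazan was dissolved in DMSO and optical density read at 570 nm.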

The nature of series [2]: Lipophilicity, log P of the compound. The format is physicochemical. The conditions noted are these: octanol/water.
The test system of series [3] is MDA-MB-231. As to the kind of experiment: Cytotoxicity against human MDA-MB-231 cells assessed as cell viability at 100 ug/ml after 24 to 48 hrs by trypan blue exclusion assay (reference value: 86.21 +/- 1.80%). The format is functional. The settings on record: read-out: Activity. A digest of the protocol: (§1)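 MDA-MB-231 cells (DMEM, 10% FBS, 2 mM glutamine, 37 °C, 5% CO2) seeded at 2 x 10^5/well and grown 24 h. Compound in fresh medium with 0.1% DMSO (solvent control) for 24–48 h at 37 °C. Floating plus trypsinized adherent cells mixed 1:1 with 0.4% trypan blue and counted by haemocytometer. % viable = (total − dead)/total × 100. Mean SE, n = 3.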

Series [4] has as its system MDA-MB-231. Nature of the series: Cytotoxicity against human MDA-MB-231 cells assessed as cell viability at 10 ug/ml after 24 to 48 hrs by trypan blue exclusion assay (reference value: 87.54 +/- 2.11%). The conditions noted are these: read-out: Activity. In kind it is functional. An outline of the steps: as §1

Consider `COC(=O)c1sc(-c2ccc(OCC(C)C)c(C#N)c2)nc1C`, for which the OD in the series on MDA-MB-231 [1] was 2.27. This compound came in with a logP in series [2] of 1.63. For the same compound, the viability at 100 µg/mL in the series on MDA-MB-231 [3] was 67.6%. The viability at 10 µg/mL in the series on MDA-MB-231 [4] came out at 76.7%.

Take `Cc1nc(-c2ccc(OCC(C)C)c(C#N)c2)sc1C(=O)O` [FEBUXOSTAT]: in the series on MDA-MB-231 [1], the OD worked out at 0.56. In series [2], this compound showed a logP of 1.35. Also, in the series with MDA-MB-231 [3], the viability at 100 µg/mL amounted to 27.7%. For the same compound, the viability at 10 µg/mL in the series on MDA-MB-231 [4] came to 38.3%.

For `Cc1nc(-c2ccc(OCC(C)C)c(C#N)c2)sc1C(=O)n1cc(F)c(N)nc1=O`, the OD in the series on MDA-MB-231 [1] is 2.11. The same compound gave a logP in series [2] of 0.94. The viability at 100 µg/mL in the series on MDA-MB-231 [3] stood at 66.4%. Besides, the viability at 10 µg/mL in the series with MDA-MB-231 [4] came to 74.6%.

Regarding `Cc1nc(-c2ccc(OCC(C)C)c(C#N)c2)sc1C(=O)NCc1ccccc1F`, the OD in the series with MDA-MB-231 [1] worked out at 1.27. The logP in series [2] came to 2.9. Further, the viability at 100 µg/mL in the series on MDA-MB-231 [3] amounted to 43.2%. The viability at 10 µg/mL in the series with MDA-MB-231 [4] stood at 58.3%.

As for `Cc1nc(-c2ccc(OCC(C)C)c(C#N)c2)sc1C(=O)NCc1ccc(F)cc1`, the OD with MDA-MB-231 [1] came to 0.33. The logP in series [2] turned out to be 2.86. Further, in the series with MDA-MB-231 [3], the viability at 100 µg/mL stood at 13.1%. Besides, the viability at 10 µg/mL with MDA-MB-231 [4] was 21.8%.

Regarding `Cc1nc(-c2ccc(OCC(C)C)cc2)sc1C(=O)O`, the OD with MDA-MB-231 [1] came to 1.73. For the same compound, the logP in series [2] amounted to 3.08. Moreover, the viability at 100 µg/mL in the series with MDA-MB-231 [3] is 59.3%. Besides, the viability at 10 µg/mL in the series on MDA-MB-231 [4] amounted to 71.2%.

`Cc1nc(-c2ccc(OCC(C)C)c(C#N)c2)sc1C(=O)OCC(C)C`: in the series on MDA-MB-231 [1], the OD turned out to be 1.16. The lipophilicity (logP) in series [2] was determined as 0. In the series with MDA-MB-231 [3], the viability at 100 µg/mL worked out at 36.2%. The viability at 10 µg/mL in the series on MDA-MB-231 [4] was 44.2%.

As for `Cc1nc(-c2ccc(OCC(C)C)c(C#N)c2)sc1C(=O)NCc1cccc(F)c1`, in the series on MDA-MB-231 [1], the OD was 1.44. Further, the logP in series [2] turned out to be 2.86. For the same compound, in the series with MDA-MB-231 [3], the viability at 100 µg/mL was 54.3%. Also, in the series on MDA-MB-231 [4], the viability at 10 µg/mL turned out to be 64.3%.

Regarding `Cc1nc(-c2ccc(OCC(C)C)c(C#N)c2)sc1C(=O)Nc1ccccc1`, in the series with MDA-MB-231 [1], the OD was found to be 1.31. In series [2], this compound yielded a logP of 4.57. Also, the viability at 100 µg/mL in the series on MDA-MB-231 [3] worked out at 50.7%. Moreover, the viability at 10 µg/mL in the series on MDA-MB-231 [4] was found to be 62.7%.

In the case of `Cc1nc(-c2ccc(OCC(C)C)c(C#N)c2)sc1C(=O)N1CCC(c2noc3cc(F)ccc23)CC1`, the OD with MDA-MB-231 [1] worked out at 1.65. Also, the logP in series [2] was 2.7. The viability at 100 µg/mL in the series with MDA-MB-231 [3] was 56.3%. Further, the viability at 10 µg/mL in the series on MDA-MB-231 [4] stood at 64.6%.

For `Cc1ccc(-c2cc(C(F)(F)F)nn2-c2ccc(S(N)(=O)=O)cc2)cc1` [CELECOXIB], in the series on MDA-MB-231 [1], the OD was 0.27. For the same compound, in the series with MDA-MB-231 [3], the viability at 100 µg/mL stood at 11.4%. In the series on MDA-MB-231 [4], the viability at 10 µg/mL was 17.3%.

Regarding `Cc1nc(-c2ccc(OCC(C)C)c(C#N)c2)sc1C(=O)n1ccc(N)nc1=O`, in the series with MDA-MB-231 [1], the OD came to 0.79. Besides, the logP in series [2] came out at 1.59. Also, the viability at 100 µg/mL with MDA-MB-231 [3] turned out to be 29.2%. Besides, the viability at 10 µg/mL in the series on MDA-MB-231 [4] was found to be 40.9%.

As for `Cc1nc(-c2ccc(OCC(C)C)c(C#N)c2)sc1C(=O)NCc1ccccc1`, in the series with MDA-MB-231 [1], the OD is 1.89. The logP in series [2] is 2.2. Moreover, the viability at 100 µg/mL in the series with MDA-MB-231 [3] came out at 63.5%. Moreover, in the series on MDA-MB-231 [4], the viability at 10 µg/mL is 73.6%.

These data come from ChEMBL document CHEMBL3352197, “Design, synthesis, in silico and in vitro studies of novel 4-methylthiazole-5-carboxylic acid derivatives as potent anti-cancer agents” (Bioorg Med Chem Lett, 2014).
